# “And” between values parts separate entries of the source, which are not always exact repeats. Identical values can stand only once.
# What was measured:
# HEK-293T = test: Multiplex assay against HEK293T; assay type: toxicity, cell-based; details: human, number of replicates 2
# Outline: (§1)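 On a CQ1 microscope at 37°C and 5% CO2, live cells were imaged after compound addition. They had been stained at seeding with Hoechst33342, BioTracker Green Microtubule Cytoskeleton Dye, MitoTracker Red and Annexin V Alexa Fluor 680. CellPathfinder machine-learning gating assigned cells to Hoechst high-intensity objects or normal cells, normal cells to healthy, pyknosed or fragmented nuclei, and pyknosed cells to mitotic or apoptotic. Tubulin, mitochondrial-mass and membrane-permeability phenotypes are per cents of healthy-nucleus cells.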
# U2OS = test: Multiplex assay against U2OS; assay type: toxicity, cell-based; details: human, number of replicates 2; outline: as §1
# [1] = 24 h, 1 µM, compound concentration 1 uM
# [2] = 24 h, 10 µM, compound concentration 10 uM
# [3] = 48 h, 1 µM, compound concentration 1 uM
# [4] = 48 h, 10 µM, compound concentration 10 uM
# [5] = 12 h, 1 µM, compound concentration 1 uM
# [6] = 12 h, 10 µM, compound concentration 10 uM
smiles,measurement,setting,value
CN(C)C/C=C/C(=O)Nc1ccc(C(=O)Nc2cccc(Nc3ncc(Cl)c(-c4c[nH]c5ccccc45)n3)c2)cc1,Population Mitotic Cells (%),HEK-293T; [1],38% and 24%
same,Population Normal (%),HEK-293T; [1],75% and 76%
same,Population Pyknosed Nuclei (%),HEK-293T; [1],51% and 43%
same,Population Tubulin-Different-Phenotype (%),HEK-293T; [1],84% and 77%
same,Total Cell Count,HEK-293T; [1],394 and 349
same,Population Apoptotic (%),HEK-293T; [2],67% and 83%
same,Population Fragmented Nuclei (%),HEK-293T; [2],6% and 4%
same,Population Healthy Nuclei (%),HEK-293T; [2],49% and 46%
same,Population Hoechst High Intensity Objects (%),HEK-293T; [2],19% and 20%
same,Population Membrane Permeable-Phenotype (%),HEK-293T; [2],9% and 3%
same,Population Mitochondria Different-Phenotype (%),HEK-293T; [2],22% and 35%
same,Population Mitotic Cells (%),HEK-293T; [2],32% and 16%
same,Population Normal (%),HEK-293T; [2],80% and 79%
same,Population Pyknosed Nuclei (%),HEK-293T; [2],43% and 48%
same,Population Tubulin-Different-Phenotype (%),HEK-293T; [2],87% and 94%
same,Total Cell Count,HEK-293T; [2],472 and 454
same,Population Apoptotic (%),HEK-293T; [3],79% and 73%
same,Population Fragmented Nuclei (%),HEK-293T; [3],8% and 7%
same,Population Healthy Nuclei (%),HEK-293T; [3],49% and 42%
same,Population Hoechst High Intensity Objects (%),HEK-293T; [3],20% and 22%
same,Population Membrane Permeable-Phenotype (%),HEK-293T; [3],3% and 7%
same,Population Mitochondria Different-Phenotype (%),HEK-293T; [3],43% and 55%
same,Population Mitotic Cells (%),HEK-293T; [3],20% and 26%
same,Population Normal (%),HEK-293T; [3],79% and 77%
same,Population Pyknosed Nuclei (%),HEK-293T; [3],42% and 49%
same,Population Tubulin-Different-Phenotype (%),HEK-293T; [3],63% and 74%
same,Total Cell Count,HEK-293T; [3],354 and 385
same,Population Apoptotic (%),HEK-293T; [4],79% and 85%
same,Population Fragmented Nuclei (%),HEK-293T; [4],8% and 7%
same,Population Healthy Nuclei (%),HEK-293T; [4],36% and 31%
same,Population Hoechst High Intensity Objects (%),HEK-293T; [4],21% and 19%
same,Population Membrane Permeable-Phenotype (%),HEK-293T; [4],7% and 3%
same,Population Mitochondria Different-Phenotype (%),HEK-293T; [4],33% and 41%
same,Population Mitotic Cells (%),HEK-293T; [4],20% and 14%
same,Population Normal (%),HEK-293T; [4],78% and 80%
same,Population Pyknosed Nuclei (%),HEK-293T; [4],54% and 60%
same,Population Tubulin-Different-Phenotype (%),HEK-293T; [4],82% and 97%
same,Total Cell Count,HEK-293T; [4],449 and 445
same,Population Apoptotic (%),U2OS; [5],81% and 93%
same,Population Fragmented Nuclei (%),U2OS; [5],12% and 3%
same,Population Healthy Nuclei (%),U2OS; [5],53% and 73%
same,Population Hoechst High Intensity Objects (%),U2OS; [5],0%
same,Population Membrane Permeable-Phenotype (%),U2OS; [5],0% and 2%
same,Population Mitochondria Different-Phenotype (%),U2OS; [5],0% and 4%
same,Population Mitotic Cells (%),U2OS; [5],18% and 6%
same,Population Normal (%),U2OS; [5],100%
same,Population Pyknosed Nuclei (%),U2OS; [5],34% and 22%
same,Population Tubulin-Different-Phenotype (%),U2OS; [5],64% and 72%
same,Population Apoptotic (%),U2OS; [6],96% and 89%
same,Population Fragmented Nuclei (%),U2OS; [6],17% and 9%
same,Population Healthy Nuclei (%),U2OS; [6],35% and 56%
same,Population Hoechst High Intensity Objects (%),U2OS; [6],0%
same,Population Membrane Permeable-Phenotype (%),U2OS; [6],18% and 17%
same,Population Mitochondria Different-Phenotype (%),U2OS; [6],4% and 11%
same,Population Mitotic Cells (%),U2OS; [6],3% and 10%
same,Population Normal (%),U2OS; [6],100%
same,Population Pyknosed Nuclei (%),U2OS; [6],46% and 34%
same,Population Tubulin-Different-Phenotype (%),U2OS; [6],40% and 48%
same,Population Apoptotic (%),U2OS; [1],83% and 94%
same,Population Fragmented Nuclei (%),U2OS; [1],17% and 9%
same,Population Healthy Nuclei (%),U2OS; [1],31% and 40%
same,Population Hoechst High Intensity Objects (%),U2OS; [1],0% and 1%
same,Population Mitochondria Different-Phenotype (%),U2OS; [1],27% and 12%
same,Population Normal (%),U2OS; [1],100% and 98%
same,Population Pyknosed Nuclei (%),U2OS; [1],51% and 50%
same,Population Tubulin-Different-Phenotype (%),U2OS; [1],100% and 77%
same,Population Apoptotic (%),U2OS; [2],92% and 98%
same,Population Fragmented Nuclei (%),U2OS; [2],21% and 11%
same,Population Healthy Nuclei (%),U2OS; [2],18% and 31%
same,Population Hoechst High Intensity Objects (%),U2OS; [2],0% and 1%
same,Population Membrane Permeable-Phenotype (%),U2OS; [2],46% and 27%
same,Population Mitochondria Different-Phenotype (%),U2OS; [2],23% and 31%
same,Population Mitotic Cells (%),U2OS; [2],7% and 1%
same,Population Normal (%),U2OS; [2],100% and 98%
same,Population Pyknosed Nuclei (%),U2OS; [2],59% and 57%
same,Population Tubulin-Different-Phenotype (%),U2OS; [2],61% and 54%
same,Population Apoptotic (%),U2OS; [3],84% and 96%
same,Population Fragmented Nuclei (%),U2OS; [3],17% and 10%
same,Population Healthy Nuclei (%),U2OS; [3],14% and 18%
same,Population Hoechst High Intensity Objects (%),U2OS; [3],0% and 2%
same,Population Membrane Permeable-Phenotype (%),U2OS; [3],50% and 44%
same,Population Mitochondria Different-Phenotype (%),U2OS; [3],50% and 48%
same,Population Normal (%),U2OS; [3],100% and 97%
same,Population Pyknosed Nuclei (%),U2OS; [3],67% and 70%
same,Population Tubulin-Different-Phenotype (%),U2OS; [3],100% and 88%
same,Population Apoptotic (%),U2OS; [4],99% and 95%
same,Population Fragmented Nuclei (%),U2OS; [4],7% and 19%
same,Population Hoechst High Intensity Objects (%),U2OS; [4],3% and 0%
same,Population Mitochondria Different-Phenotype (%),U2OS; [4],67% and 100%
same,Population Mitotic Cells (%),U2OS; [4],0% and 4%
same,Population Normal (%),U2OS; [4],96% and 100%
same,Population Pyknosed Nuclei (%),U2OS; [4],79% and 78%
same,Population Tubulin-Different-Phenotype (%),U2OS; [4],89% and 100%

# From ChEMBL document CHEMBL5303300, “EUbOPEN Chemogenomics Library - Multiplex” (2023)
